# Compound activity: PubChem, several laboratories
# UPR XBP1 act: activators of adaptive arm of unfolded protein response (XBP1). CHO-XBP1 luciferase reporter, IRE1-XBP1 UPR activation, luminescence; percent of tunicamycin response, DMSO as zero. activation, % at 20 µM. 330,000 compounds, 0.33% hits;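 active means versus positive control, 20 µM dose yields 30% or more activation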;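 further: 100% = tunicamycin at 10 µg/mL and 0% = DMSO only wells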
#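 Material: CHO-XBP1 cells stably carrying IRE1-XBP1-driven luciferase reporter / Amount: 1000 cells per well / Compound: 20 µM, 1% DMSO / Times: 6 h treatment, 37 °C / Detection: luciferase luminescence / Measure: % activation of reporter signal versus tunicamycin and DMSO controls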
# CHOP inhibitor: blocks CHOP induction under ER stress; AID 2732; inhibition, % at 10 µM; CHO-K1 CHOP-promoter luciferase, tunicamycin-induced, 15-18 h; 220,000 compounds, 3.8% hits;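 active means compounds that reduced the stress-induced luciferase reporter signal by more than about 70% of percent inhibition, limit read from the data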;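 further: 0% = tunicamycin plus vehicle and 100% = wells without tunicamycin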
# CHOP UPR activ: activators of apoptotic arm of unfolded protein response (CHOP); CHO-CHOP luciferase reporter, UPR activation, luminescence; percent of tunicamycin response over DMSO baseline; activation, % at 10 µM; 330,000 compounds, 0.34% hits; AID 449763;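 active means at 10 µM dose, activation of 40% or more, normalized to positive control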;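 further: 100% = tunicamycin at 10 µg/mL and 0% = DMSO alone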
#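 measured by = luciferase luminescence | assay system = CHO-CHOP cells, stable luciferase reporter of PERK-eIF2a-CHOP signalling | amount = 500 reporter cells seeded per well | timing = 6 h compound exposure at 37 °C after overnight seeding | controls = positive tunicamycin 10 µg/mL, negative DMSO alone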
# Bfl-1 A1 inh: inhibitors of the anti-apoptotic protein A1, read as caspase activation; caspase activation, % (concentration not given with the values); MEF A1-2A-BIM cells, Caspase-Glo 3/7 luminescence, 3 h; percent of clofoctol response, vehicle zero; AID 2462; 330,000 compounds, 0.066% hits;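 active means over half of replicate activation scores above 10%, or exactly half above 10 with the replicate mean above 10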
# CHOP confirm: confirmation of CHOP induction inhibitors; shares compounds with CHOP inhibitor; CHO-CHOP promoter luciferase reporter, tunicamycin-induced, luminescence; inhibition, % at 10 µM; 2,100 compounds, 45% hits; AID 504437;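 active means mean of three repeat readings of reporter signal inhibition above a set limit, cut at about 70% in these data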;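 further: 0% = tunicamycin plus vehicle and 100% = wells lacking tunicamycin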
# The depositor's hits bear a star; x = not tested or not shown. Only a selection was taken, and hits are over-represented in it overall.
SMILES,UPR XBP1 act,CHOP inhibitor,CHOP UPR activ,Bfl-1 A1 inh,CHOP confirm
C#CC(=O)N(c1cccc(OC)c1)C(C(=O)NC1CCCC1)c1cccs1 (configuration not stated),-11,108*,-10,0,119*
Cc1c(C(=O)OCC(=O)N2CC(=O)Nc3ccccc32)oc2ccc(Br)cc12,12,104*,0,0,1
CC(C)c1ccc(CNC(=O)C(=O)Nc2nccs2)cc1,-1,3,-1,0,x
O=c1c2c([N+](=O)[O-])cc([N+](=O)[O-])cc2sn1-c1ccc(Br)cc1,-1,97*,2,-3,12
CCC(C)(C)NC(=O)C(c1ccc(F)cc1)N(Cc1ccccc1)C(=O)c1cnccn1 (configuration not stated),-3,0,-1,1,x
Cc1cccc2sc(NC(=O)c3ccc(Cl)s3)nc12,10,56,4,-2,x
O=C1C(Cl)=C(NCCCO)C(=O)c2ccccc21,-2,-1,2,0,x
CCOc1ccc(NCc2cc3c(C(C)(C)C)nn(-c4ccccc4)c3[nH]c2=O)cc1,10,59,4,0,x
CS(=O)(=O)c1ccc(C(=O)OCC(=O)NC(=O)C2CCCCC2)cc1[N+](=O)[O-],-11,97*,19,2,10
CCOC(=O)C1=C(C)N=C2SC(C(=O)OC)=CC(=O)N2C1c1cccc(OC)c1 (configuration not stated),-2,26,-1,0,x
C/C(=N\N=C(/N)SC1CC(=O)N(c2ccccc2)C1=O)c1cccs1 (configuration not stated),-2,45,0,0,x
CCCc1ccc(C(=O)NNc2ccc(F)cc2)cc1,1,-1,4,1,x
COc1ccc2nc(/C(C#N)=C\c3ccc(C(=O)O)cc3)[nH]c2c1,-2,7,0,1,x
CN(C)CCNC(=O)c1ccc(-c2nn(C)c(=O)c3ccccc23)cc1,2,10,1,2,x
COc1ccc(NC(=O)/C(Cl)=C(/Cl)S(=O)Cc2ccc(Cl)cc2)cn1 (configuration not stated),-9,107*,-11,x,140*
COc1cc(/C=C2/C(=O)c3cccc([N+](=O)[O-])c3C2=O)c(Br)cc1O,x,107*,x,0,4
CCOC(=O)c1ccccc1NC(=O)C1CCN(c2ncnc3sc(C)c(C)c23)CC1,-2,x,0,0,x
O=C(C1CCN(C2CC(=O)N(c3ccc(F)cc3)C2=O)CC1)N1CCOCC1 (configuration not stated),7,2,3,1,x
C/C(=N\NC(=O)Cn1ccc(C(F)(F)F)n1)c1ccc(N2CCOCC2)cc1,-1,-12,-1,0,x
CC1=CC(=O)C=C(C)C1=NOC(=O)/C=C\c1ccccc1,1,101*,36,1,-90
Cc1cccc(NS(=O)(=O)c2ccc(C3CCCCC3)cc2)c1,3,107*,-1,0,132*
O=C(Nc1ccccc1)N1CCSc2ccccc21,0,5,0,0,x
C=CCc1cccc(/C=N/NC(=O)CCC(=O)Nc2ccc(C)cc2)c1O,-1,98*,-1,1,69
C=CCNC(=S)Nc1cccc2[nH]ncc12,-2,5,1,0,x
O=C(c1ccco1)N(CCC(c1ccccc1)c1ccco1)Cc1ccc(F)cc1 (configuration not stated),2,108*,-1,0,58
SMILES,UPR XBP1 act,CHOP inhibitor,CHOP UPR activ,Bfl-1 A1 inh,CHOP confirm
Cc1cccc(NC(=S)NC(NC(=O)OCc2ccccc2)C(Cl)(Cl)Cl)c1 (configuration not stated),-4,106*,2,0,103*
N#C/C(=C\c1cn(Cc2ccccc2)c2ccccc12)C(=O)NCc1ccco1,-1,56,2,0,x
C(=C1/CCCC2=C1Nc1ncnn1C2c1ccccc1)/c1ccccc1 (configuration not stated),-8,112*,6,2,58
O=C(Nc1ccc(F)cc1F)N1CCC(c2nc3ccccc3o2)CC1,-6,29,0,-1,x
O=[N+]([O-])/C=C\c1ccc(N2CCCC2)c(F)c1,x,109*,x,x,-40
C=CCSc1nc2ccccc2n1C(=O)/C=C/c1cc(OC)c(OC)c(OC)c1,-4,111*,-1,2,109*
COc1ccc(CC(=O)Nc2sc3c(c2C(N)=O)CCCC3)cc1,4,x,2,0,x
Cc1ccc(-c2cc(-c3ccc(C)o3)nc(N)c2C#N)cc1,-7,101*,-2,1,10
O=C(COCC(=O)Nc1cccc(C(F)(F)F)c1)Nc1cccc(C(F)(F)F)c1,-1,103*,-2,-1,116*
Nc1ncnc(Sc2ncccn2)c1[N+](=O)[O-],x,104*,x,x,45
Cc1cc(N=Cc2c(O)n(-c3ccc(C)c(C)c3)c(=O)c3ccccc23)no1,x,67,x,x,x
O=C(CN1C(=O)C2CCCCC2C1=O)Nc1nccs1 (configuration not stated),-2,5,-1,0,x
Cc1cc(Cl)n2nc(C)c(-c3ccc(Cl)cc3)c2n1,6,21,2,0,x
CCCCn1c(=O)c(CCC(=O)OCC(=O)Nc2cccc3ccccc23)nc2ccccc21,0,-8,2,0,x
Cc1[nH]n(-c2ccccc2)c(=O)c1/C=C1/C=c2ccccc2=N1,x,103*,x,x,78*
CCOC(=O)c1oc2ccc(/C=N/O)c(Cl)c2c1C,6,104*,7,-4,17
CCOc1ccc2cc(C3CC(c4ccco4)=NN3S(C)(=O)=O)c(Cl)nc2c1 (configuration not stated),0,17,-3,1,x
Cc1cccc(NC(=O)C2(C)CC3c4ccccc4C2c2ccccc23)c1 (configuration not stated),2,103*,2,0,-9
COC(=O)c1ccc(/C=N/Nc2nc(C)c(C)s2)cc1,0,-41,7,-2,x
C/C(=N\Nc1cc(C)nc(-c2ccccc2O)n1)c1ccccc1,4,44,2,0,x
O=C(NCc1nc(-c2ccc(C(F)(F)F)cc2)no1)Nc1ccc(OC(F)(F)F)cc1,-7,100*,1,0,106*
Oc1ccccc1-n1c(-c2ccccc2)ccc1-c1ccccc1,4,104*,1,0,119*
Cc1ccc2nc(-c3ccc(SCC(=O)Nc4nnc(C)s4)nc3)[nH]c2c1,0,105*,7,0,22
Cc1ccccc1N=C(NOCc1ccccc1)c1nonc1N,-2,100*,0,1,32
COc1ccc(-c2ccc(OC)c([C@H]3[C@H]4C=CC[C@@H](C)[C@@H]4C(=O)N3Cc3ccccc3)c2)cc1OC,4,31,2,-1,x
O=C1C(=O)c2ccccc2C(O)=C1c1cccc([N+](=O)[O-])c1,-2,30,2,-1,x
